Measurements taken from article PMC9732819 (ACS Chemical Neuroscience, 2022).

Assays:
[1] = test system: potassium channel; settings: read-out: in vitro IC50; electrophysiology; cited from earlier work
[2] = arterial blood and radiometabolite analysis in nonhuman primates; type: in vivo, rhesus macaques
How it was run: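 Rhesus macaques were sedated with ketamine/xylazine IM and kept on isoflurane. Arterial blood was sampled manually via a posterior tibial catheter throughout PET to measure whole-blood and plasma radioactivity. Plasma from 3–120 min was filtered through a 10K filter (21 000 rcf, 8 °C, 15 min) and run on C18 radioHPLC in pH 12 phosphate/NaOH:MeCN 96:4 to obtain the parent fraction. Plasma-free fraction was measured in triplicate.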

[3] = test system: voltage-gated K^+ channels; assay: PET imaging and ex vivo γ counting of brain and blood in healthy rats; set-up: species or system Sprague Dawley rats
How it was run: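 Six–eight-week-old male and female Sprague Dawley rats received ~14.8 MBq tracer by tail vein, alone or with 5 mg/kg cold test compound (5–10 mg/kg in the ex vivo legend), in saline containing ≤10% […]. Rats underwent 60 min PET/CT under 2% isoflurane. Blood (cardiac puncture) and brain were then collected, weighed and γ-counted to give SUV ratios. Imaging used 4 rats; γ-counting used 15. Data are mean ± SD.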

[4] = test system: voltage-gated K^+ channels; assay: dynamic brain PET imaging and pharmacokinetic modeling in nonhuman primates; type: in vivo, rhesus macaques
How it was run: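 Two male rhesus macaques (10 and 14 years; one with a prior craniotomy injury) each had two baseline scans. Tracer (291.5–330.1 MBq; 90.3–247.5 GBq/μmol) was infused over 3 min into the saphenous vein, followed by a saline flush, with 180 min list-mode PET/CT under isoflurane. Ten regional TACs were taken in MRI-template space. 1T and 2T models with metabolite-corrected input gave K1 and VT (AIC comparison), with Logan and MA1 also tested.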

[5] = test system: voltage-gated K^+ channels; assay: Guo graphical comparison of regional VT between tracers in nonhuman primates; type: in vivo, rhesus macaques; settings: for slope of VT correlation plot (Guo method; in vivo affinity ratio): both monkeys combined
How it was run: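 Per animal, regional VT of the test tracer (mean of two baseline scans) was regressed against regional VT of each reference 4-aminopyridine tracer. Linearity indicated a shared target, the y-intercept sign indicated relative signal-to-noise, and the slope with measured plasma-free fractions gave the in vivo affinity ratio. Pearson r was used, with Fisher-transformation t-distribution p-values for the regression and intercept.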

Compound: Cc1cnccc1N [3Me4AP, 3-methyl-4-aminopyridine]
- IC50 [1]: 40 µM

Compound: [11CH3]c1cnccc1N [[^11C]3Me4AP, 3-[^11C]Methyl-4-aminopyridine]
- fraction unbound ([2]; male, rhesus monkey, arterial plasma): 0.94 ± 0.03
- time for WB to PL ratio to reach a plateau ([2]; monkey arterial blood): ≤ 1 min
- activity attributable to parent tracer in plasma (radioHPLC) ([2]; monkey arterial plasma, after 90 min): ~90%
- WB to PL radioactivity concentration ratio ([2]; monkey, 1 min postinjection, across all studies): 1.28 ± 0.01
- increase of whole brain to blood SUVR, coinjection group vs baseline group ([3]; 60 min, p = 0.017): 43%
- time of peak radioactivity in the brain ([3]; PET brain time-activity curve): ≤ 3 min
- visibility of minor focal brain lesion on PET images ([4]; monkey 2 (M2), craniotomy site): not visible
- whole brain SUV ([4]; monkey brain, 3 min): 0.7
- K1 (rate constant for transfer from plasma to brain tissue) ([4]; monkey whole brain, 1T2k1v model): ~0.035 mL/min/cc
- total volume of distribution (VT) ([4]; striatum, monkey 1, 1T2k1v): 4.67 mL/cc
- total volume of distribution (VT) ([4]; striatum, monkey 2, 1T2k1v): 4.68 mL/cc
- total volume of distribution (VT) ([4]; white matter, monkey 1, 1T2k1v): 3.61 mL/cc
- total volume of distribution (VT) ([4]; white matter, monkey 2, 1T2k1v): 3.78 mL/cc
- slope of VT correlation plot (Guo method; in vivo affinity ratio) ([5]; vs [^11C]3MeO4AP, p < 0.0001): 0.73
- intercept of Guo plot (relative specific binding) ([5]; vs [^11C]3MeO4AP, p = 0.31): 0.67
- slope of VT correlation plot (Guo method; in vivo affinity ratio) ([5]; vs [^18F]3F4AP, p = 0.0001): 1.93
- intercept of Guo plot (relative specific binding) ([5]; vs [^18F]3F4AP, p = 0.91): 0.10
